SMILES strings stand for the structures. pKd: −log10 of the molar value. Where a SMILES comes first, the peptide text is derived from it. Bridges are numbered along the chain shown (N, C = ends). Roman numbers before positions name the chains, in order. [ ]: non-standard residue; d: D form. PEG3 = NCCOCCOCCOCCC(=O)O; Dap = NC[C@H](N)C(=O)O

Experimental findings from publication PMC7733813 (Proceedings of the National Academy of Sciences of the …, 2020) are described below.

The target in one test is T1, mouse PlxnB1 (Mus musculus, UniProt Q8CJH3).
T1 sequence (Q8CJH3 20-479 limits assumed): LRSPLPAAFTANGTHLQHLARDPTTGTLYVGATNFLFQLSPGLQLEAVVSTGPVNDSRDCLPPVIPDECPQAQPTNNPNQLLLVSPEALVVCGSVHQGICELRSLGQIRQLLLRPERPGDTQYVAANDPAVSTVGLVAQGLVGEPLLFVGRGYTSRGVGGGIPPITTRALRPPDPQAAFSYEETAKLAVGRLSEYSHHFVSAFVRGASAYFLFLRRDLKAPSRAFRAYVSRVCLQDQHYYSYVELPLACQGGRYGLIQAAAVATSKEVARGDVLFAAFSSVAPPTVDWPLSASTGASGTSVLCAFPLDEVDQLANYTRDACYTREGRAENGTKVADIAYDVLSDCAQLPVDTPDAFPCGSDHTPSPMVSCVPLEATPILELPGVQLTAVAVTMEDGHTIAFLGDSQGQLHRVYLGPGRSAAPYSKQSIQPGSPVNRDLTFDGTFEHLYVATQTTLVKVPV
Put plainly: Surface plasmon resonance. It counts as binding.

The test system of test [1] is mouse primary osteoblasts (calvarial cells). Put plainly: Bone nodule formation in primary calvarial cells, alizarin red S staining. The conditions noted are these: 10 µg/mL mouse Sema4D-Fc; peptide 0.05, 0.5, 5 µM; 21 d. The format is cell-based.
Test [2] deals with Col1a1, Alpl, Bglap expression in mouse primary osteoblasts. Put plainly: qPCR of genes implicated in osteoblastic bone formation in primary osteoblasts. The conditions noted are these: with or without Sema4D-Fc, vs vehicle control. The format is cell-based.
A further test relates to ovariectomized mice. It counts as in vivo, mouse. The conditions noted are these: OVX mice, 5 µmol/kg i.v. once weekly, 4 wk, vs vehicle. The gist of the method: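 C57BL/6J ovariectomized mice, kept specific-pathogen-free, were given test compound i.v. once weekly for 4 wk. Sham-operated and vehicle groups served as controls. Bones were fixed in 70% ethanol and scanned by µCT, and 3D structural indices were computed. Undecalcified tibiae were embedded in glycol methacrylate and cut into 5 µm sections. Sections were stained with toluidine blue for osteoblast parameters and TRAP for osteoclast parameters. Data are mean ± SEM.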

Consider `CC[C@H](C)[C@@H]1NC(=O)[C@H](Cc2ccc(O)cc2)NC(=O)[C@@H]2CCCN2C(=O)[C@H](CCCNC(=N)N)NC(=O)[C@@H](Cc2c[nH]c3ccccc23)NC(=O)CSC[C@@H](C(=O)NCC(=O)NCCOCCOCCOCCC(=O)NC[C@H](NC(=O)CCOCCOCCOCCNC(=O)CNC(=O)[C@@H]2CSCC(=O)N[C@H](Cc3c[nH]c4ccccc34)C(=O)N[C@@H](CCCNC(=N)N)C(=O)N3CCC[C@H]3C(=O)N[C@@H](Cc3ccc(O)cc3)C(=O)N[C@@H]([C@@H](C)CC)C(=O)N[C@@H](CCC(=O)O)C(=O)N[C@@H](CCCNC(=N)N)C(=O)N[C@@H](Cc3c[nH]c4ccccc34)C(=O)N[C@@H]([C@@H](C)O)C(=O)NCC(=O)N[C@@H](CCCNC(=N)N)C(=O)N[C@@H](CC(C)C)C(=O)N[C@@H]([C@@H](C)CC)C(=O)N[C@@H](C(C)C)C(=O)N2)C(N)=O)NC(=O)[C@H](C(C)C)NC(=O)[C@H]([C@@H](C)CC)NC(=O)[C@H](CC(C)C)NC(=O)[C@H](CCCNC(=N)N)NC(=O)CNC(=O)[C@H]([C@@H](C)O)NC(=O)[C@H](Cc2c[nH]c3ccccc23)NC(=O)[C@H](CCCNC(=N)N)NC(=O)[C@H](CCC(=O)O)NC1=O` [PB1d6A9] (I: {CH2CO}-[dW]RPYIERWTGRLIVCG[PEG3][Dap]-NH2 / II: {CH2CO}-[dW]RPYIERWTGRLIVCG[PEG3]; amide I:18-II:C; thioether I:N-I:15, II:N-II:15), for which the pKd on mouse PlxnB1 is 9.70. On mouse PlxnB1 (PB1d6A9 vs PB1m6A9), the “decrease in dissociation rate of dimer over monomer, mouse PlxnB1” value was determined as 10 fold; the “improvement in KD of dimer over monomer, mouse PlxnB1” value is reported as ~220 fold; the “increase in association rate of dimer over monomer, mouse PlxnB1” value worked out at 22 fold. Also, the “bone nodule formation (alizarin red S)” value in test [1] is listed as “dose-dependent increases in bone formation”. Further, in test [2], the “expression of Col1a1, Alpl and Bglap” value was “enhanced”. Also, the “bone loss, µCT of femurs” value in the test on ovariectomized mice is recorded as “clear suppression of bone loss”.
